Screens as filed in PubChem.
B2AR ag – activates human beta-2 adrenergic receptor causing internalization; P07550; Am2.2-beta2AR cells, FAP receptor internalization, flow cytometry; response, % (concentration not given with the values); 340,000 tested, 0.43% active; AID 504454;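 active = response above a set limit, near 3 SD of response in nonfluorescent compounds, cut at about 42% in these data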
Target sequence (P07550 whole entry, looked up): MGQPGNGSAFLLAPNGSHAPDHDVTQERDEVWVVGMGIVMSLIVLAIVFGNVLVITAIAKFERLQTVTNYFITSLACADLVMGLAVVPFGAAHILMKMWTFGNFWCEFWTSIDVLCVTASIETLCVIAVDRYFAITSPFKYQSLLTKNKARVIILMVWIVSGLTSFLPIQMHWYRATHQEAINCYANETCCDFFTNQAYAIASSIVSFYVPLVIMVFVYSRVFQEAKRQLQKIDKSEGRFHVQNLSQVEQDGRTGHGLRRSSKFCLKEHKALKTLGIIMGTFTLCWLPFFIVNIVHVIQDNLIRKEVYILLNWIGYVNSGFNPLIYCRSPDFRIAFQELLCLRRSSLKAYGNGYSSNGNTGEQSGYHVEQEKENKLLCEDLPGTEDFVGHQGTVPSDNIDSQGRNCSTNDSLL
Exocytosis inh – lytic granule exocytosis inhibition. TALL-104 LAMP-1 surface exposure, flow cytometry; cells stimulated with thapsigargin and PMA. inhibition, % at 10 µM. 360,000 tested, 0.66% active;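 active = inhibition above about 55%, limit read from the data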
T cell HTS – T cell immune modulators affecting CD8 T cell-vesicle binding; response (vesicle binding), % at 7 µM; 2C CD8+ T cell-vesicle binding, flow cytometry; stronger effect = lower value; 330,000 tested, 0.068% active;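 active = response, share of CD8 T cells binding vesicles, and their 90th percentile fluorescence all below set limits, cut at about 80% in these data, passing the limit was not always enough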;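 note: values below 100% mean blocked vesicle binding to the CD8+ T cells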
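material = purified 2C TCR transgenic mouse naive CD8+ T cells | controls = Unloaded micro-vesicles (low), QL9 vesicles with 0.7% DMSO (high) | detection = cytometric PE anti-B7-1 and Alexa647 anti-CD8 signals after 1% paraformaldehyde fixation | incubation = binding step 1.5 h, 37 °C, antibody labelling 20 min, ice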
V-ATPase pHluor – yeast V-ATPase proton transport regulation by pHLuorin; AID 504577; response, % at 10 µM; S. cerevisiae, pHLuorin cytosolic pH fluorescence; 350,000 tested, 0.37% active; in the data active = response mostly above about 7.3%, no sharp cut-off; inactive = mostly below about 5.4%; note: actives read high
rCAG RNA binder – binds r(CAG) RNA repeats; r(CAG) RNA repeat, TO-PRO-1 dye displacement fluorescence; inhibition, % at 3 µM; 370,000 tested, 1.3% active; AID 651821;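 active = inhibition above the plate cutoff, the mean of all test compounds on that plate plus 3 SD, cut at about 35% in these data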;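 note: 0% = DMSO alone and 100% = 100 µM mitoxantrone as full dye displacement; higher means more dye released from RNA so lower well fluorescence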
MPTP block – inhibitors of mitochondrial permeability transition pore; inhibition, % at 10 µM; 360,000 tested, 1.4% active; isolated mouse mitochondria, Ca2+ swelling absorbance, 30 min;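 active = inhibition of 50% or more, scaled per plate between neutral and stimulator controls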;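 note: 0% = DMSO wells given calcium and 100% = 1 mM EGTA wells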
Active calls of the source: *; i = inactive; nt = no result shown. Most compounds without a hit are left out; they make up all but 3.8% or so of the library.

SMILES	B2AR ag	Exocytosis inh	T cell HTS	V-ATPase pHluor	rCAG RNA binder	MPTP block
O=C(O)CSc1c(-c2ccccc2)[nH]c2ccccc12	0	-2	124	17*	1	0
COc1ccc(OC)c(NC(=O)CSc2ncccn2)c1	1	12	416	-4	-2	0
COCCCN1C(=O)[C@H](CC(=O)NCC2CCCCC2)[C@]2(C(=O)OC)CCCCC=C12	nt	nt	nt	nt	1	nt
COc1ccc(Cl)cc1-n1c(=S)sc2c(=O)[nH]c(SCC(=O)C(C)(C)C)nc21	2	3	178	0	84*	3
Cc1cc(C)c(S(=O)(=O)/N=C2/C=C(Sc3ncn[nH]3)C(=O)c3ccccc32)cc1C	49*	98*	531	-2	56*	15
Nc1cc(C(=O)OCC(=O)c2ccc(CC(=O)N3CCOCC3)s2)ccc1Cl	2	0	0.0*	2	15	-1
Cc1ccc(Nc2nc(N/N=C/c3c[nH]c4ccccc34)nc(N3CCOCC3)n2)cc1	7	63*	198	4	20	-3
COc1cc(/C=C/C=C2/CC/C(=C/C=C/c3ccc(O)c(OC)c3)C2=O)ccc1O	-418	26	nt	1	80*	3
COc1ccc(OC)c(S(=O)(=O)Oc2ccc(N)c3ccccc23)c1	6	75*	103	1	14	5
Cc1ccc(C2=CC(c3ccccc3)n3ncnc3N2)cc1 (stereo not drawn)	-1	68*	171	1	-6	1
O=C(NC1CCN(Cc2ccccc2)C1)c1cccc(S(=O)(=O)N2CCOCC2)c1 (stereo not drawn)	2	2	nt	4	-3	0
COc1ccc(NS(=O)(=O)c2cc(NC(=O)Cc3c(F)cccc3Cl)ccc2OC)cc1	2	-3	468	2	5	0
COc1cc(-n2c(C)nc3cc(C(=O)N4CCN(C(C)=O)CC4)ccc32)cc(OC)c1OC	nt	nt	nt	nt	4	nt
CC(=O)Nc1ccc(NC(=O)c2cc(=O)c3cc(C)cc(C)c3o2)cc1	-9	2	276	-6	-1	2
COCCN(CC(=O)NC1CCCCC1)C(=O)/C=C/C(=O)c1ccc(OC)cc1O	91*	44	nt	-3	-6	-1
O=C1C(Cl)=C(NCCc2ccccc2)C(=O)c2ccccc21	17	3	nt	12*	3	1
O=c1oc(-c2ccccc2)cc2ccccc12	nt	-5	nt	nt	3	-1
O=C(Nc1nc(-c2ccccc2)cs1)c1ccc(N2CCOCC2)c([N+](=O)[O-])c1	29	84*	50	-2	nt	16
C/C=C(/C)C(=O)O[C@@H]1[C@H](OC(C)=O)c2c(ccc3ccc(=O)oc23)OC1(C)C	-5	61*	456	-9	-8	1
COc1ccccc1NC(=O)c1cc2c(CO)cnc(C)c2oc1=Nc1ccc(OC)c(OC)c1	49*	17	283	-1	5	2
Cc1ccccc1N1CCN(C(=O)COc2cc(=O)n(C)c3ccccc23)CC1	nt	nt	nt	nt	-1	nt
CCC1=CC(c2ccccc2)n2ncnc2N1 (stereo not drawn)	-1	-6	358	14*	-1	-2
COC(=O)CSc1nnc(C)c(=O)[nH]1	4	-2	419	0	-1	-5
CCN1CCN(C2=CC3=CC(=C(C#N)C#N)CCC3CC2)CC1 (stereo not drawn)	i	8	nt	28*	nt	2
O=C(O)c1cccc(NC(=S)NC(=O)c2ccc(-c3ccccc3)cc2)c1	1	-1	811	-18	6	0
SMILES	B2AR ag	Exocytosis inh	T cell HTS	V-ATPase pHluor	rCAG RNA binder	MPTP block
Cc1c(Cc2ccccc2)c(=O)oc2c(C)c(OCC(=O)NCc3ccccn3)ccc12	45*	-2	204	3	0	0
CC(=O)c1ccc(NS(=O)(=O)c2ccc([N+](=O)[O-])cc2)cc1	-4	-1	nt	3	2	-1
CCOC(=O)c1sc(=S)n(C)c1NC(=O)c1ccccc1	6	-5	257	2	4	2
O=S1(=O)c2c(cccc2N2CCSCC2)Oc2ccccc2CN1Cc1cn(Cc2cccc(C(F)(F)F)c2)nn1	nt	nt	nt	nt	9	nt
Oc1cccc(/C=N/N(Cc2ccccc2)c2ccccc2)c1	1	14	198	2	15	6
CCOC(=O)[C@@]12CCC3=C1N(CCC3)C(=O)[C@H](CC(=O)NCCCCc1ccccc1)C2	nt	nt	nt	nt	1	nt
COc1cc(/C=N/Nc2ccccc2)ccc1OC(=O)c1cccs1	nt	nt	456	nt	8	nt
CCCN1CCC(NC(=S)Nc2ccc([N+](=O)[O-])cc2)CC1	5	86*	606	-1	1	2
O=C1CCC(NC(=O)Cc2ccccc2)C(=O)N1 (stereo not drawn)	nt	nt	nt	nt	1	nt
COc1ccc(C(=O)O/N=C2\C(=O)N(C)c3ccccc32)cc1	6	66*	695	-1	-1	2
CCc1nnc(NC(=O)CSc2sc3c(O)cc(=O)[nH]c3c2C#N)s1	3	2	198	4	57*	0
O=S(=O)(/C(=C\c1ccc(C(F)(F)F)cc1)c1nc2ccccc2[nH]1)c1ccccc1	22	70*	nt	6	nt	-1
Cc1ccc(-n2c(N)c(C(=O)Nc3c(C)n(C)n(-c4ccccc4)c3=O)c3nc4ccccc4nc32)cc1	68*	-1	280	3	6	-4
COc1ccc(OCC(=O)Nc2cc(-c3nn4c(C)nnc4s3)ccc2C)cc1	70*	-4	161	0	3	-2
CCOC(=O)C1=C(C(=O)OCC)C2N(Cc3ccc(Br)cc3)c3ccccc3[C@@]23C[C@@H](C(=O)OC)N(S(=O)(=O)c2cccs2)C3=N1 (stereo partly drawn)	nt	nt	nt	nt	11	nt
CCCCCn1nnnc1C1(C)Cn2nccc2C(=O)N1Cc1ccco1 (stereo not drawn)	nt	nt	nt	nt	7	nt
COc1ccc(-c2cc(C(=O)NN=C/C(C)=C/c3ccccc3)[nH]n2)cc1	nt	nt	nt	nt	12	nt
Cc1c(Cc2ccccc2)c(=O)oc2c(C)c(OCc3nn[nH]n3)ccc12	1	1	569	0	59*	-3
O=C(Nc1ccc(S(=O)(=O)N2CCOCC2)cc1)c1ccc(Br)o1	6	9	141	0	-1	1
Cn1cnnc1Sc1ccc(/C=C(\CCC(=O)O)c2nc3ccccc3s2)cc1[N+](=O)[O-]	-4	-1	426	-2	16	-2
C[C@@H]1CN(C(=O)c2nc3ccc(Cl)cn3c2CN2CCc3sccc3C2)C[C@H](C)O1	-18	0	206	13*	-6	0
Cc1cc(N2CCN(CC(C)(C)O)C[C@H]2C)ccc1N1CCN(CC(C)(C)O)[C@H](C)C1	nt	nt	nt	nt	-1	nt
CC(N)c1ccc(Cl)cc1Cl (stereo not drawn)	1	-1	32*	0	-2	1
COc1ccc2nc(NC(=O)CNS(=O)(=O)c3cccs3)sc2c1	6	10	830	0	9	1
CCCc1[nH]n(-c2ccc([N+](=O)[O-])cc2)c(=O)c1C=NCCc1c[nH]c2ccccc12	0	90*	265	1	9	13
